# The source made the active and inactive calls. The rule behind the calls is not given here.
# Tests used:
# [1] = Antiproliferative activity against human SB-590885-resistant MEL1617 cells assessed as reduction in cell viability measured after 48 hrs by MTS assay; format: functional, cell-based
# In short: (§1)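 Melanoma lines were grown in RPMI-1640 with Glutamax at 37 °C and 5% CO2. The resistant 451 Lu-R and MEL 1617-R sublines were maintained with 1 µM PLX4720. Cells were incubated with vehicle or inhibitor over a dose range, and viability was read by MTS assay in triplicate.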
# [2] = biological target: T1, Signal transducer and activator of transcription 3 (Homo sapiens, UniProt P40763); assay: Inhibition of STAT3 phosphorylation at Y705 residue in human SB-590885-sensitive 451Lu cells measured after 12 hrs by Western blot analysis; conditions: dose 10-25 µM
# T1 sequence (P40763 whole entry): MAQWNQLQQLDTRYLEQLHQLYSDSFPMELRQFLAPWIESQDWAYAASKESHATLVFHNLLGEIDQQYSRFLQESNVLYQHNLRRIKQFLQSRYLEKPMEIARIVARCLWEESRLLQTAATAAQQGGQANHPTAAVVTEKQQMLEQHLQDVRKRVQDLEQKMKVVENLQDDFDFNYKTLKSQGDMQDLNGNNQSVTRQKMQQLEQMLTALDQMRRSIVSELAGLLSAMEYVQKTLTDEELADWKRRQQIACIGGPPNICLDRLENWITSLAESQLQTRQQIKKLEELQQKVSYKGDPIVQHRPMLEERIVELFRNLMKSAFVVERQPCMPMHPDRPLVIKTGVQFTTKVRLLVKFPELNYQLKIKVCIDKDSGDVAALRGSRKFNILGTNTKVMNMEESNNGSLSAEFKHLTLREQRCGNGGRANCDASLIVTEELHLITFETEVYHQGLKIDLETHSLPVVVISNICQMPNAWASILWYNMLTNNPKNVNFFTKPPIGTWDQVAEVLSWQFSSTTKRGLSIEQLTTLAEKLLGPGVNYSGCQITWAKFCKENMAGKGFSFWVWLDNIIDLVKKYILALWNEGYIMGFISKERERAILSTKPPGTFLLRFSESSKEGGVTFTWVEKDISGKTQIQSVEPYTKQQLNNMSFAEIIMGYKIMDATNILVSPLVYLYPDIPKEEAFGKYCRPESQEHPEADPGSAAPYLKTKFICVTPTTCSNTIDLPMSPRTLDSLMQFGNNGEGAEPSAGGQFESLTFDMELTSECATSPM
# In short: (§2)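 451 Lu and MEL 1617 pairs, sensitive and resistant; resistant lines maintained in RPMI with 1 µM PLX4720. Treated with 10 and 25 µM for 12 h versus DMSO. Lysates (60 µg protein, 10% SDS-PAGE) immunoblotted for Ser727- and Tyr705-phospho-STAT3, total STAT3, total PAX3, with actin.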
# [3] = biological target: T1, Signal transducer and activator of transcription 3; assay: Inhibition of STAT3 in human SB-590885-resistant MEL1617 cells assessed as reduction in STAT3 transcriptional activity measured after 12 hrs by Dual-luciferase reporter gene assay; format: cell-based
# In short: (§3)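 Cells co-transfected with inducible STAT3-responsive firefly luciferase and constitutive Renilla luciferase constructs (40:1) using Lipofectamine 3000. After 48 h, dose series in DMSO vehicle applied for 12 h, followed by dual-luciferase readout. Firefly signal normalized to Renilla and compared with untreated cells. Run in triplicate; IC50 taken from dose–response curves.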
# MCF-10A = assay: Cytotoxicity against human MCF-10A cells assessed as inhibition of cell proliferation by MTS assay; format: cell-based
# [4] = biological target: T1, Signal transducer and activator of transcription 3; assay: Inhibition of STAT3 phosphorylation at S727 residue in human SB-590885-sensitive 451Lu cells measured after 12 hrs by Western blot analysis; conditions: dose 10-25 µM; in short: as §2
# [5] = biological target: T1, Signal transducer and activator of transcription 3; assay: Inhibition of STAT3 phosphorylation at Y705 residue in human SB-590885-resistant 451Lu cells measured after 12 hrs by Western blot analysis; conditions: dose 10-25 µM; in short: as §2
# [6] = biological target: T1, Signal transducer and activator of transcription 3; assay: Inhibition of STAT3 phosphorylation at S727 residue in human SB-590885-resistant 451Lu cells measured after 12 hrs by Western blot analysis; conditions: dose 10-25 µM; in short: as §2
# [7] = biological target: T1, Signal transducer and activator of transcription 3; assay: Inhibition of STAT3 phosphorylation at Y705 residue in human SB-590885-sensitive MEL1617 cells at 10 to 25 uM measured after 12 hrs by Western blot analysis; format: cell-based; conditions: dose 10-25 µM; in short: as §2
# [8] = Drug metabolism in pH 7.4 phosphate buffer assessed as nitric oxide release at 100 uM measured after 2 hrs by Griess reagent based colorimetric method
# In short: (§4)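 Compound at 100 µM was held at room temperature in pH 7.4 phosphate buffer with 5 mM DTT and 2% DMSO for 2 or 48 h. Griess reagent was added, and after 30 min absorbance was read at 548 nm. NO release (mol NO/mol compound) was derived from a sodium nitrite calibration curve.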
# [9] = Antiproliferative activity against human SB-590885-sensitive 451Lu cells assessed as reduction in cell viability measured after 48 hrs by MTS assay; format: functional; in short: as §1
# A-375 [10] = assay: Potentiation of compound II-induced cytotoxicity against human A375 cells assessed as compound II IC50 at 12.5 uM measured after 48 hrs by MTS assay (reference value: 16.2 +/- 1.6 uM); format: functional, cell-based; conditions: A-375, 48 h
# [11] = biological target: T1, Signal transducer and activator of transcription 3; assay: Inhibition of STAT3 in human SB-590885-sensitive 451Lu cells assessed as reduction in PAX3 expression measured after 12 hrs by Western blot analysis; conditions: dose 10-25 µM; in short: as §2
# [12] = biological target: T1, Signal transducer and activator of transcription 3; assay: Inhibition of STAT3 in human SB-590885-sensitive MEL1617 cells assessed as reduction in PAX3 expression at 10 to 25 uM measured after 12 hrs by Western blot analysis; format: cell-based; conditions: dose 10-25 µM; in short: as §2
# [13] = biological target: T1, Signal transducer and activator of transcription 3; assay: Inhibition of STAT3 in human SB-590885-sensitive 451Lu cells assessed as reduction in STAT3 transcriptional activity measured after 12 hrs by Dual-luciferase reporter gene assay; in short: as §3
# [14] = biological target: T1, Signal transducer and activator of transcription 3; assay: Inhibition of STAT3 in human SB-590885-resistant MEL1617 cells assessed as reduction in PAX3 expression at 10 to 25 uM measured after 12 hrs by Western blot analysis; format: cell-based; conditions: dose 10-25 µM; in short: as §2
# A-375 [15] = assay: Cytotoxicity against human A-375 cells assessed as inhibition of cell proliferation measured after 48 hrs by MTS assay; format: functional, cell-based; conditions: A-375, 48 h
# In short: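 Cells were exposed to a dose range of inhibitor for 48 h, and viability was read by MTS assay in triplicate. GI50 was taken as the concentration giving 50% growth inhibition, averaged from three independent experiments. A375 was cultured in RPMI-1640 with Glutamax. A549 and NCI-H157 were kept in RPMI-1640, and MIA PaCa-2 and U87-MG in DMEM.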
# [16] = Antiproliferative activity against human SB-590885-resistant 451Lu cells assessed as reduction in cell viability measured after 48 hrs by MTS assay; format: functional; in short: as §1
# [17] = biological target: T1, Signal transducer and activator of transcription 3; assay: Inhibition of STAT3 in human SB-590885-resistant 451Lu cells assessed as reduction in STAT3 transcriptional activity measured after 12 hrs by Dual-luciferase reporter gene assay; in short: as §3
# [18] = biological target: T1, Signal transducer and activator of transcription 3; assay: Displacement of FAM-labeled 5-GpYLPQTV-NH2 from recombinant GST-tagged STAT3 (unknown origin) preincubated for 30 mins followed by FAM-labeled 5-GpYLPQTV-NH2 addition and measured after 30 mins by fluorescence assay; conditions: time 60.0 min
# In short: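 GST-STAT3 (2 µM) was bound to GST beads for 1 h at 4 °C in PBS with 0.1% β-mercaptoethanol, then washed. Bead slurry was incubated with compound dilutions (2.25% DMSO, duplicate) and FAM-GpYLPQTV-NH2 peptide. Resin was washed by vacuum filtration and fluorescence read at ex 485/em 535 nm. % displacement was set against the no-compound signal; two independent experiments.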
# [19] = biological target: T1, Signal transducer and activator of transcription 3; assay: Inhibition of STAT3 phosphorylation at S727 residue in human SB-590885-sensitive MEL1617 cells at 10 to 25 uM measured after 12 hrs by Western blot analysis; format: cell-based; conditions: dose 10-25 µM; in short: as §2
# [20] = biological target: T1, Signal transducer and activator of transcription 3; assay: Inhibition of STAT3 phosphorylation at S727 residue in human SB-590885-resistant MEL1617 cells at 10 to 25 uM measured after 12 hrs by Western blot analysis; format: cell-based; conditions: dose 10-25 µM; in short: as §2
# HFF = assay: Cytotoxicity against HFF assessed as inhibition of cell proliferation by MTS assay; format: cell-based, Homo sapiens
# [21] = biological target: T1, Signal transducer and activator of transcription 3; assay: Inhibition of STAT3 in human SB-590885-resistant 451Lu cells assessed as reduction in PAX3 expression measured after 12 hrs by Western blot analysis; conditions: dose 10-25 µM; in short: as §2
# [22] = biological target: T1, Signal transducer and activator of transcription 3; assay: Inhibition of STAT3 phosphorylation at Y705 residue in human SB-590885-resistant MEL1617 cells at 10 to 25 uM measured after 12 hrs by Western blot analysis; format: cell-based; conditions: dose 10-25 µM; in short: as §2
# [23] = Antiproliferative activity against human SB-590885-sensitive MEL1617 cells assessed as reduction in cell viability measured after 48 hrs by MTS assay; format: functional, cell-based; conditions: MEL1617, 48 h; in short: as §1
# [24] = Drug metabolism in pH 7.4 phosphate buffer assessed as nitric oxide release at 100 uM measured after 48 hrs by Griess reagent based colorimetric method; in short: as §4
# [25] = biological target: T1, Signal transducer and activator of transcription 3; assay: Inhibition of STAT3 in human SB-590885-sensitive MEL1617 cells assessed as reduction in STAT3 transcriptional activity measured after 12 hrs by Dual-luciferase reporter gene assay; format: cell-based; in short: as §3
# MOLT-4 = assay: Anticancer activity against human MOLT-4 cells assessed as cell growth inhibition at 10 uM measured after 48 hrs by SRB assay relative to control; format: functional; conditions: read-out: GI
# In short: (§5)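 NCI 60-cell-line screen. Cells in RPMI with 5% FBS were plated at 5,000–40,000 cells/well by doubling time and preincubated 24 h at 37 °C. Compound was added at a single 10 µM for 48 h, then cells were fixed with cold TCA (10% final) and stained with 0.4% SRB. Absorbance at 515 nm gave percent growth versus untreated control and time-zero cells.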
# A549 = assay: Anticancer activity against human A549 cells assessed as cell growth inhibition at 10 uM measured after 48 hrs by SRB assay; format: functional, cell-based; in short: as §5
# T47D = assay: Anticancer activity against human T47D cells assessed as cell growth inhibition at 10 uM measured after 48 hrs by SRB assay relative to control; format: functional; conditions: read-out: GI; in short: as §5
# COLO 205 = assay: Anticancer activity against human COLO 205 cells assessed as cell growth inhibition at 10 uM measured after 48 hrs by SRB assay; format: functional, cell-based; in short: as §5
# CCRF-CEM = assay: Anticancer activity against human CCRF-CEM cells assessed as cell growth inhibition at 10 uM measured after 48 hrs by SRB assay relative to control; format: functional; conditions: read-out: GI; in short: as §5
# NCI-H522 = assay: Anticancer activity against human NCI-H522 cells assessed as cell growth inhibition at 10 uM measured after 48 hrs by SRB assay; format: functional, cell-based; in short: as §5
# HL-60(TB) = assay: Anticancer activity against human HL-60(TB) cells assessed as cell growth inhibition at 10 uM measured after 48 hrs by SRB assay relative to control; format: functional; conditions: read-out: GI
# In short: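 NCI 60-cell-line screen, single dose 10 µM, DMSO stock diluted in complete medium with gentamicin. Cells in RPMI with 5% FBS, plated at density set by doubling time, preincubated 24 h, then exposed 48 h at 37 °C, 5% CO2. TCA fixation, SRB staining, absorbance at 515 nm. Percent growth taken relative to untreated control and time-zero cell number.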
# RPMI-8226 = assay: Anticancer activity against human RPMI-8226 cells assessed as cell growth inhibition at 10 uM measured after 48 hrs by SRB assay relative to control; format: functional; conditions: read-out: GI; in short: as §5
# K562 = assay: Anticancer activity against human K562 cells assessed as cell growth inhibition at 10 uM measured after 48 hrs by SRB assay relative to control; format: functional; conditions: read-out: GI; in short: as §5
Structure (SMILES),inhibition [2],inhibition [4],inhibition [5],inhibition [6],inhibition [7],Drug metabolism [8] [%],IC50 [9] [µM],inhibition [11],inhibition [12],inhibition [14],IC50 (A-375 [15]) [µM],inhibition [19],inhibition [20],inhibition [21],inhibition [22],IC50 [23] [µM],Drug metabolism [24] [%],also measured
COc1ccc2nc(-c3ccc(Cl)cc3)cc(-c3nnc(SCC(=O)Nc4ccc(/C(C)=N\O)cc4)n3-c3ccccc3)c2c1,inactive,inactive,inactive,inactive,inactive,15,> 50,inactive,inactive,inactive,> 100,inactive,inactive,inactive,inactive,> 50,30,"IC50 ([1]; Homo sapiens, MEL1617, 48 h, read-out: IC50): > 50 µM; IC50 [3]: 35.2 µM; IC50 (MCF-10A; mcf-10a): Not Active; IC50 (A-375 [10]): 6.8 µM; IC50 [13]: 54 µM; IC50 ([16]; Homo sapiens, 451Lu, 48 h, read-out: IC50): > 50 µM; IC50 [17]: 40.5 µM; inhibition [18]: inactive; IC50 (HFF; hff): Not Active; IC50 [25]: 75 µM"
CCCS(=O)(=O)Nc1ccc(F)c(C(=O)c2c[nH]c3ncc(Cl)cc23)c1F [PLX-4720],,,,,,,0.062,,,,,,,,,0.084,,IC50 ([1]; mel1617): Not Active; IC50 ([16]; 451lu): Not Active
O=C(Nc1nnc(-c2ccco2)o1)c1cc(-c2ccccc2)nc2ccccc12,,,,,,,,,,,16.2,,,,,,,"IC50 (MCF-10A; Homo sapiens, MCF-10A, read-out: IC50): 33.4 µM; IC50 (HFF; Homo sapiens, HFF, read-out: IC50): 72.2 µM"
COc1ccc2nc(-c3ccc(OC)c(OC)c3)cc(-c3nnc(SCC(=O)Nc4ccc(/C(C)=N\O)cc4)n3-c3ccccc3)c2c1,inactive,inactive,inactive,inactive,inactive,15,,inactive,inactive,inactive,,inactive,inactive,inactive,inactive,,30,
C=CCn1c(SCC(=O)Nc2ccc(/C(C)=N\O)cc2)nnc1-c1cc(-c2ccc(OC)cc2)nc2ccccc12,,,,,,,,,,,,,,,,,,inhibition of growth at 10 µM (MOLT-4): 81%; growth inhibition (GI) (A549): Active; inhibition of growth at 10 µM (T47D): 100%; growth inhibition (GI) (COLO 205): Active; inhibition of growth at 10 µM (CCRF-CEM): 81%; growth inhibition (GI) (NCI-H522): Active; inhibition of growth at 10 µM (HL-60(TB)): 100%; inhibition of growth at 10 µM (RPMI-8226): 81%; inhibition of growth at 10 µM (K562): 81%
COc1ccc(-c2cc(-c3nnc(SCC(=O)Nc4ccc(/C(C)=N\O)cc4)n3-c3ccccc3)c3cc(OC)ccc3n2)cc1,inactive,inactive,inactive,inactive,inactive,15,,inactive,inactive,inactive,,inactive,inactive,inactive,inactive,,30,

# — ChEMBL document CHEMBL4715843, “NO-releasing STAT3 inhibitors suppress BRAF-mutant melanoma growth” (Eur J Med Chem, 2020)
